Measured values as given in ChEMBL document CHEMBL1687758, “Azithromycin alters macrophage phenotype and pulmonary compartmentalization during lung infection with Pseudomonas” (2010).
Activity calls are given as the source filed them. The rule behind the calls is not given here.

Tests used:
Mus musculus [1] = assay: Immunomodulatory activity in Pseudomonas aeruginosa M57-15 infected C57BL/6 mouse lung assessed as CD11b-c+ cell expression level in lung digest at 0.16 g/kg, po measured after 7 days by flow cytometry (reference value: 29.15 +/- 3.98 %); assay type: functional
Summary of the method: (§1)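 Oral gavage of 0.16 g/kg daily (2% methylcellulose vehicle) began 4 days before intratracheal bead infection (1 × 105 to 2 × 10^5 CFU). On days 3, 7 and 14, cells were taken from lavage (0.3 mM EDTA buffer) and from collagenase/DNase lung digest (1 h, 37°C). Cells were stained for CD11b, CD11c, Gr-1, CD4, CD80, MHC-II and MR, with more than 50,000 events acquired. Counts were gated percent × manual cell count.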

Mus musculus [2] = assay: Immunomodulatory activity in Pseudomonas aeruginosa M57-15 infected C57BL/6 mouse lung assessed as up-regulation of MHC2 expression in CD11+ Gr1- cells in lung digest at 0.16 g/kg, po measured after 7 days by flow cytometry; assay type: functional, organism-based; summary of the method: as §1
Mus musculus [3] = assay: Immunomodulatory activity in Pseudomonas aeruginosa M57-15 infected C57BL/6 mouse lung assessed as CD11b-c+ cell expression level in lung lavage fluid at 0.16 g/kg, po measured after 7 days by flow cytometry (reference value: 72.59 +/- 16.30 %); assay type: functional; summary of the method: as §1
Mus musculus [4] = assay: Immunomodulatory activity in Pseudomonas aeruginosa M57-15 infected C57BL/6 mouse lung assessed as decrease of TNFalpha production in CD11b+ cells in lung digest at 0.16 g/kg, po measured after 7 days by flow cytometry; assay type: functional, organism-based
Summary of the method: (§2)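 Lung digest cells (2 × 106) were stimulated for 4 h with 50 ng/ml PMA and 500 ng/ml ionomycin plus 10 μg/ml brefeldin A. They were surface-stained for CD11b/CD11c, fixed in 4% formalin, permeabilized with 0.05% saponin, Fc-blocked, and stained for intracellular TNF-α and IL-10 for flow cytometry. Mice were dosed at 0.16 g/kg by daily oral gavage from 4 days before infection.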

Mus musculus [5] = assay: Immunomodulatory activity in Pseudomonas aeruginosa M57-15 infected C57BL/6 mouse lung assessed as decrease of IL-10 production in CD11b+ cells in lung digest at 0.16 g/kg, po measured after 7 days by flow cytometry; assay type: functional, organism-based; summary of the method: as §2
Mus musculus [6] = assay: Immunomodulatory activity in Pseudomonas aeruginosa M57-15 infected C57BL/6 mouse lung assessed as increase of total cells in lung digest at 0.16 g/kg, po measured after 14 days by flow cytometry; assay type: functional, organism-based; summary of the method: as §1
Mus musculus [7] = assay: Immunomodulatory activity in Pseudomonas aeruginosa M57-15 infected C57BL/6 mouse lung assessed as CD11b-c+ cell expression level in lung digest at 0.16 g/kg, po measured after 3 days by flow cytometry (reference value: 19.71 +/- 3.89 %); assay type: functional; summary of the method: as §1
Mus musculus [8] = assay: Immunomodulatory activity in Pseudomonas aeruginosa M57-15 infected C57BL/6 mouse lung assessed as increase of CD4+ T cell in lung lavage fluid at 0.16 g/kg, po measured after 7 to 14 days by flow cytometry; assay type: functional, organism-based; summary of the method: as §1
Mus musculus [9] = assay: Immunomodulatory activity in Pseudomonas aeruginosa M57-15 infected C57BL/6 mouse lung assessed as CD11b+c- cell expression level in lung digest at 0.16 g/kg, po measured after 7 days by flow cytometry (reference value: 17.07 +/- 4.84 %); assay type: functional; summary of the method: as §1
Pseudomonas aeruginosa [10] = assay: Antibacterial activity against Pseudomonas aeruginosa M57-15 infected in C57BL/6 mouse assessed as increase of host survival time at 0.16 g/kg, po measured up to 14 days; assay type: functional, organism-based
Summary of the method: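 For survival, mice received 1.3 × 10^6 CFU (1× LD50) intratracheally in agarose beads under isoflurane. Daily oral gavage of 0.16 g/kg in 2% methylcellulose, or vehicle, began 4 days before infection. Survival curves were compared by log-rank.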

Mus musculus [11] = assay: Immunomodulatory activity in Pseudomonas aeruginosa M57-15 infected C57BL/6 mouse lung assessed as increase of mannose receptor expression in CD11b+ Gr1+ cells in alveolar space at 0.16 g/kg, po measured after 7 days by flow cytometry; assay type: functional, organism-based; summary of the method: as §1
Pseudomonas aeruginosa [12] = assay: Antibacterial activity against Pseudomonas aeruginosa M57-15 infected in C57BL/6 mouse assessed as effect on bacterial burden at 0.16 g/kg, po measured up to 14 days; assay type: functional, organism-based
Summary of the method: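 Mice got 0.16 g/kg in 2% methylcellulose by daily oral gavage, starting 4 days before infection, or vehicle. Infection was intratracheal with bead-embedded bacteria, 1 × 105 to 2 × 10^5 CFU (about LD10). On days 0, 3, 7 and 14, aliquots of lung lavage and digest were plated on Pseudomonas selection agar and CFU counted manually after overnight growth.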

Mus musculus [13] = assay: Immunomodulatory activity in Pseudomonas aeruginosa M57-15 infected C57BL/6 mouse lung assessed as increase of CD80 expression in CD11b+ Gr1+ cells in lung digest at 0.16 g/kg, po measured after 7 days by flow cytometry; assay type: functional, organism-based; summary of the method: as §1
Mus musculus [14] = assay: Immunomodulatory activity in Pseudomonas aeruginosa M57-15 infected C57BL/6 mouse lung assessed as CD11b+c+ cell expression level in lung lavage fluid at 0.16 g/kg, po measured after 7 days by flow cytometry (reference value: 1.51 +/- 1.53 %); assay type: functional; summary of the method: as §1
Mus musculus [15] = assay: Immunomodulatory activity in Pseudomonas aeruginosa M57-15 infected C57BL/6 mouse lung assessed as CD11b+c- cell expression level in lung digest at 0.16 g/kg, po measured after 14 days by flow cytometry (reference value: 21.97 +/- 3.51 %); assay type: functional; summary of the method: as §1
Mus musculus [16] = assay: Immunomodulatory activity in Pseudomonas aeruginosa M57-15 infected C57BL/6 mouse lung assessed as CD11b+c+ cell expression level in lung lavage fluid at 0.16 g/kg, po measured after 14 days by flow cytometry (reference value: 5.42 +/- 5.34 %); assay type: functional; summary of the method: as §1
Mus musculus [17] = assay: Immunomodulatory activity in Pseudomonas aeruginosa M57-15 infected C57BL/6 mouse lung assessed as increase of CD80 expression in CD11b+ Gr1+ cells in alveolar space at 0.16 g/kg, po measured after 7 days by flow cytometry; assay type: functional, organism-based; summary of the method: as §1
Mus musculus [18] = assay: Immunomodulatory activity in Pseudomonas aeruginosa M57-15 infected C57BL/6 mouse lung assessed as decrease of IL-6 production in CD11b+ cells in lung lavage fluid at 0.16 g/kg, po measured after 7 days by flow cytometry; assay type: functional, organism-based
Summary of the method: (§3)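 The first 1-ml lavage wash was frozen at −80°C. Samples diluted 5-fold were incubated 3 h at room temperature with capture beads for a cytometric bead array (IL-12p70, CCL2, TNF-α, IL-10, IFN-γ, IL-6) plus a PE-conjugated detection antibody. Fluorescence was read by flow cytometry against standard curves. Mice had daily oral 0.16 g/kg from 4 days before intratracheal infection.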

Mus musculus [19] = assay: Immunomodulatory activity in Pseudomonas aeruginosa M57-15 infected C57BL/6 mouse lung assessed as increase of MHC2 expression in CD11b+ Gr1+ cells in lung digest at 0.16 g/kg, po measured after 7 days by flow cytometry; assay type: functional, organism-based; summary of the method: as §1
Mus musculus [20] = assay: Immunomodulatory activity in Pseudomonas aeruginosa M57-15 infected C57BL/6 mouse lung assessed as CD11b+c+ cell expression level in lung digest at 0.16 g/kg, po measured after 3 days by flow cytometry (reference value: 8.63 +/- 0.53 %); assay type: functional; summary of the method: as §1
Mus musculus [21] = assay: Immunomodulatory activity in Pseudomonas aeruginosa M57-15 infected C57BL/6 mouse lung assessed as decrease of IFN-gamma production in CD11b+ cells in lung lavage fluid at 0.16 g/kg, po measured after 7 days by flow cytometry; assay type: functional, organism-based; summary of the method: as §3
Mus musculus [22] = assay: Immunomodulatory activity in Pseudomonas aeruginosa M57-15 infected C57BL/6 mouse lung assessed as decrease of IL-10 production in CD11b+ cells in lung lavage fluid at 0.16 g/kg, po measured after 7 days by flow cytometry; assay type: functional, organism-based; summary of the method: as §3

**Q.** With CC[C@H]1OC(=O)[C@H](C)[C@@H](O[C@H]2C[C@@](C)(OC)[C@@H](O)[C@H](C)O2)[C@H](C)[C@@H](O[C@@H]2O[C@H](C)C[C@H](N(C)C)[C@H]2O)[C@](C)(O)C[C@@H](C)CN(C)[C@H](C)[C@@H](O)[C@]1(C)O [AZITHROMYCIN] as the compound, how does the Activity (Mus musculus [1]) read?
**A.** 20.36%

**Q.** And the Activity (Mus musculus [2])?
**A.** Active

**Q.** What about the Activity (Mus musculus [3]) of the same compound?
**A.** 38.47%

**Q.** What about the Activity (Mus musculus [4]) of the same compound?
**A.** Active

**Q.** What about the Activity (Mus musculus [5]) of the same compound?
**A.** inactive

**Q.** And the Activity (Mus musculus [6])?
**A.** Active

**Q.** And the Activity (Mus musculus [7])?
**A.** 20.92%

**Q.** What about the Activity (Mus musculus [8]) of the same compound?
**A.** Active

**Q.** What about the Activity (Mus musculus [9]) of the same compound?
**A.** 16.83%

**Q.** What about the Activity (Pseudomonas aeruginosa [10]) of the same compound?
**A.** inactive

**Q.** And the Activity (Mus musculus [11])?
**A.** Active

**Q.** What about the Activity (Pseudomonas aeruginosa [12]) of the same compound?
**A.** inactive

**Q.** What about the Activity (Mus musculus [13]) of the same compound?
**A.** Active

**Q.** And the Activity (Mus musculus [14])?
**A.** 21.67%

**Q.** And the Activity (Mus musculus [15])?
**A.** 15.55%

**Q.** What about the Activity (Mus musculus [16]) of the same compound?
**A.** 5.25%

**Q.** What about the Activity (Mus musculus [17]) of the same compound?
**A.** Active

**Q.** What about the Activity (Mus musculus [18]) of the same compound?
**A.** Active

**Q.** What about the Activity (Mus musculus [19]) of the same compound?
**A.** Active

**Q.** What about the Activity (Mus musculus [20]) of the same compound?
**A.** 7.44%

**Q.** What about the Activity (Mus musculus [21]) of the same compound?
**A.** inactive

**Q.** What about the Activity (Mus musculus [22]) of the same compound?
**A.** inactive
